# Screening results deposited in PubChem BioAssay by Johns Hopkins Ion Channel Center.
# Rows were chosen to be rich in hits. Some 3.5% of all compounds tested hit in one or more screens of this group.
# RGS4 block: inhibitors of human RGS4; P49798; HEK293 M3R/RGS4 inducible, Fluo-4 calcium flux; stronger effect = higher value; triggered by carbachol at its EC20; B-score at 10 µM; hit rate 0.45% among 310,000; AID 463165;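 active means B-score, a plate-corrected calcium signal, over three deviations above library mean, with baseline fluorescence within five deviations of library mean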;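 further: RGS4 expression induced by doxycycline in cells with stable M3 receptor; B-score is computed from the integrated fluorescence ratio over baseline after carbachol; higher B-score means a larger calcium signal and so more RGS4 inhibition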
# Target sequence (P49798 whole entry, looked up): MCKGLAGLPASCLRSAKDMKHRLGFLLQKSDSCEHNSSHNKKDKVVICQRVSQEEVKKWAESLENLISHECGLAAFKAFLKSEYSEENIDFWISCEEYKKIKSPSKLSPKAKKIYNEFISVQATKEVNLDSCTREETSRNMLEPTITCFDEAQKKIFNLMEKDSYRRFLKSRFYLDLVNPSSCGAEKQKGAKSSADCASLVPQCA
# MrgX1 ag: agonists of human MrgX1 receptor | Q96LB2 | hit rate 0.44% among 310,000 | MrgX1-HEK293 cells, Fluo-4 calcium fluorescence, agonist mode; stronger effect = higher value | B-score at 10 µM;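 active means calcium response B-score plate-corrected fluorescence ratio at least 3 library SD, with starting fluorescence B-score inside 5 SD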
# Target sequence (Q96LB2 whole entry, looked up): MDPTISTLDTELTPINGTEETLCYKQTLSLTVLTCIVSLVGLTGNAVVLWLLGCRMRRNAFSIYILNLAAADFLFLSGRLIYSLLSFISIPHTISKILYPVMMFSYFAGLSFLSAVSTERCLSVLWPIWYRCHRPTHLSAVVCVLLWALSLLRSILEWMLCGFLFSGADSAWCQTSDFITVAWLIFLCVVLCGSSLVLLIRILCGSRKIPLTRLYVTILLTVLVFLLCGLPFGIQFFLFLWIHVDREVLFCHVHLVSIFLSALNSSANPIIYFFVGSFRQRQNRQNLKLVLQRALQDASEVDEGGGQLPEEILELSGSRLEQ
#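 times = overnight plating, then 30 min 37 °C plus 30 min room-temperature dye loading | assay system = stable human MrgX1 HEK293 cell line | input = fifteen thousand cells per well | signal = kinetic calcium dye fluorescence, Fluo-4 NW | dosing = compound delivered in addition one of three | read-out = B-scored fluorescence response ratio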
# MrgX1 PAM: human MrgX1 positive allosteric modulation, primary screen; Q96LB2; MrgX1-HEK293, Fluo-4 calcium flux, FDSS; stronger effect = higher value; B-score at 10 µM; hit rate 0.63% among 310,000; AID 588675;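 active means plate-corrected calcium response at least 3 library SD above typical, normal starting fluorescence, not activating the receptor alone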;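 further: compound read alongside a low EC10 to EC30 dose of BAM8-22 agonist; peak minus trough fluorescence over baseline measured at the second addition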
# MrgX1 antagonist: antagonists of human MrgX1 receptor. Q96LB2. B-score at 10 µM. hit rate 1.3% among 310,000. MRGX1-HEK293 calcium flux, Fluo-4, BAM8-22 antagonism; stronger effect = lower value. AID 588676;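 active means calcium-response B-score plate-corrected more than 3 library SD below zero, starting fluorescence within 5 deviations, no agonist response on first addition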;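 further: peak minus trough fluorescence over baseline after final BAM8-22 challenge near maximal dose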
# RGS4 pot: potentiators or activators of RGS4; HEK293 M3R/inducible RGS4, carbachol calcium flux Fluo4; stronger effect = lower value; B-score at 10 µM; hit rate 0.92% among 310,000;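 active means B-score of the integrated calcium signal more than 4 SD below the library mean, with starting fluorescence not abnormally high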;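 further: negative B-score means reduced calcium response which marks RGS4 activation or potentiation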
#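 Material: Inducible-RGS4 HEK293 cells carrying M3 receptor; also added: carbachol at ECmax as muscarinic agonist stimulus; incubation: compound preincubation 20 min at room temperature before agonist; signal: Fluo4-AM (2 µM) calcium-flux fluorescence, kinetic read; measure: integrated calcium ratio converted to B score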
# RGS4 block valid: RGS4 inhibitor validation; calcium response, % at 10 µM; shares compounds with RGS4 block; AID 492999; HEK293 M3R/RGS4, carbachol calcium Fluo-4 fluorescence; carbachol added at its EC20; 0 = buffer wells, 100 = carbachol control; hit rate 65% among 1,700;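 active means duplicate-averaged calcium response above the buffer-only control mean plus 5 SD of those controls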;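 further: integrated fluorescence ratio F max minus min over baseline F0; higher response in RGS4-induced cells means RGS4 inhibition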
# RGS4 uninduced: checks RGS4 inhibitor effects in non-induced HEK293 M3R cells. shares compounds with RGS4 block. carbachol calcium Fluo-4; submaximal (EC20) carbachol stimulus; buffer wells 0%, carbachol control wells 100%. activity (percent), % at 10 µM. hit rate 20% among 1,900. AID 493000; call rule not given here;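 further: RGS4 induction absent so cells express M3R without RGS4; higher means more calcium signal and flags a non-specific hit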
# M3R basal Ca ctr: second counter-screen for RGS4 inhibitors: non-induced cells without carbachol | shares compounds with RGS4 block | HEK293 M3R/RGS4 non-induced, Fluo-4 calcium, no carbachol; normalised: buffer wells 0%, carbachol wells 100% | calcium response (agonist-mode artifact), % at 10 µM | hit rate 22% among 1,900 | AID 493001;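 active means duplicate-averaged calcium rise in uninduced cells above buffer wells' mean plus 5 SD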
# Numbers stand for hits; i = inactive; nt = not tested or not shown.
SMILES,RGS4 block,MrgX1 ag,MrgX1 PAM,MrgX1 antagonist,RGS4 pot,RGS4 block valid,RGS4 uninduced,M3R basal Ca ctr
COCc1cc(C)nc(NC2CCCCC2)c1C#N,nt,i,i,i,nt,nt,nt,nt
N#CC1=C(N)C(C#N)(C#N)C2(C(=O)Nc3ccccc32)C2CCCC=C12 (stereo not given),5.4,i,i,i,i,24%,31%,i
COc1ccc(C(C[N+](=O)[O-])c2c(C)cc3ccccn23)c(OC)c1 (stereo not given),13.2,40.8,i,i,i,i,i,i
COc1ccc(N(Cc2cc3ccc(C)cc3[nH]c2=O)C(=O)c2ccco2)cc1,i,i,i,i,i,i,i,i
C=CCn1c(SCc2ccc(C#N)cc2)nnc1-c1cccc(Cl)c1,i,i,i,i,i,nt,nt,nt
CCOc1ccc(-c2csc(NC(=O)c3ccco3)n2)cc1,4.98,i,i,i,i,5.0%,i,i
COc1cc(C(C(=O)NC2CCCCC2)N(C(=O)Cc2c[nH]c3ccccc23)c2ccc(C)cc2)cc(OC)c1OC (stereo not given),i,i,i,i,i,i,i,i
CCN1/C(=C/c2ccc3ccccc3[n+]2CCCS(=O)(=O)[O-])C=Cc2cc(C)ccc21,i,i,i,i,i,nt,nt,nt
Cc1ccc(N(Cc2cc3ccc(C)cc3[nH]c2=O)C(=O)c2ccco2)cc1,i,i,i,i,i,i,i,i
CN(C)CCNc1nc(-c2ccco2)c2c(c1C#N)CC(C)(C)OC2,i,i,i,i,i,nt,nt,nt
COc1ccc(/C=C/C(=O)NCC(c2ccc(F)cc2)N2CCOCC2)cc1OC (stereo not given),i,i,i,i,i,nt,nt,nt
COCCCn1c(-c2ccsc2)nc2c1c(=O)[nH]c(=O)n2Cc1ccccc1,i,i,i,i,i,nt,nt,nt
CCOC(=O)N1CCC(NC(=O)CCC(=O)N2CC(C)Oc3ccc(Cl)cc32)CC1 (stereo not given),i,i,i,i,i,nt,nt,nt
COc1cc(/C=C2/C(=O)NN(c3ccc(F)cc3)C2=O)cc(Cl)c1O,6.2,30,i,i,i,14%,35%,18%
CCC(C)Oc1ccc(/C=C/c2[nH]c(=O)[nH]c(=O)c2[N+](=O)[O-])cc1OC (stereo not given),5.6,i,i,i,i,10%,i,76%
Cc1cccc(/C=N/NC(=O)c2ccc(NC(=O)c3cccc(Cl)c3)cc2)n1,i,i,i,i,i,nt,nt,nt
O=C(COc1cccc(Br)c1)N/N=C/C(=O)c1ccccc1,4.7,i,i,i,i,8.0%,i,i
COC(=O)c1ccc(N2NC(=O)/C(=C/c3cc(OC)c(OC)c(OC)c3)C2=O)cc1,4.9,i,i,i,i,14%,i,i
Cc1cccnc1NC(=O)C1c2ccccc2Oc2ccccc21,8.24,i,i,i,i,10.0%,i,i
O=c1nc(N2CCCC2)nc(Nc2ccccc2)[nH]1,i,i,i,i,i,i,i,i
CCC(C(=O)N1CCOCC1)n1c2ccccc2c2nc(=O)cc(C)n21 (stereo not given),i,i,i,i,i,nt,nt,nt
CCc1cccc(C)c1NC(=O)CC1Oc2ccc(C)cc2NC1=O (stereo not given),i,i,i,i,i,nt,nt,nt
CC(C)n1c(=O)[nH][nH]c1=S,i,i,i,i,i,nt,nt,nt
OC[C@H]1O[C@@H](n2cnc3c(NC4CCCC4)ncnc32)[C@H](O)[C@@H]1O,i,i,i,i,i,nt,nt,nt
CCCC(=O)NC1=C(C#N)C2(CCCC2)Cc2ccccc21,i,i,i,i,i,nt,nt,nt
SMILES,RGS4 block,MrgX1 ag,MrgX1 PAM,MrgX1 antagonist,RGS4 pot,RGS4 block valid,RGS4 uninduced,M3R basal Ca ctr
CCOC(=O)[C@@H]1[C@H]2COc3ccccc3[C@@H]2N2C(=O)N(c3ccc(F)cc3)C(=O)[C@@]12C,i,i,i,i,i,i,38%,i
OCC(CO)(CO)N=Cc1cc(Br)ccc1O,5.8,i,i,i,i,i,i,i
CCOc1ccccc1NC(=O)CSc1nnc(-c2ccccc2Cl)n1Cc1ccco1,i,i,i,i,i,nt,nt,nt
C/C(=N\NC(=O)c1cccc(S(=O)(=O)Nc2ccccc2Cl)c1)c1ccco1,i,i,i,i,i,nt,nt,nt
O=C(COc1coc(CN2CCc3ccccc3C2)cc1=O)Nc1cccc([N+](=O)[O-])c1,i,i,i,i,i,nt,nt,nt
Nn1c(COc2ccccc2F)nnc1SCC(=O)NC1CC1,i,i,i,i,i,nt,nt,nt
O=c1c2ccccc2[nH]c(=S)n1CCCN1CCN(c2ccccc2)CC1,i,i,i,i,i,nt,nt,nt
CCOC(=O)c1[nH]c2ccc(OC)cc2c1NC(=O)C(C)N1CCSCC1 (stereo not given),i,nt,nt,nt,i,nt,nt,nt
COc1ccc(Nc2nc(N3CCCC3)nc(N3CCOCC3)n2)cc1,i,i,i,i,i,nt,nt,nt
Cc1cc(C)c(S(=O)(=O)NCc2cccnc2)cc1C,i,i,i,i,i,nt,nt,nt
Cc1cc(C)n2nc(Sc3ncccc3[N+](=O)[O-])nc2n1,9.53,i,i,i,i,28.5%,34.0%,i
COc1ccc(C(=O)COC(=O)CCN2C(=O)[C@@H]3[C@H](C2=O)[C@@H]2C[C@H]3C(Br)C2Br)cc1 (stereo not given in full),i,i,i,i,i,nt,nt,nt
O=C(Nc1ccc(Cl)cc1)Nc1cc([N+](=O)[O-])ccc1F,i,i,i,i,i,nt,nt,nt
O=C(N/N=C/c1cc([N+](=O)[O-])ccc1O)NC12CC3CC(CC(C3)C1)C2,7.89,i,i,i,i,12.0%,i,i
Cc1cc(C)cc(N(CC(=O)Nc2ccc(C(F)(F)F)cc2)S(=O)(=O)c2c(C)[nH]c(=O)[nH]c2=O)c1,6.5,i,i,i,i,i,i,i
Cc1noc(NS(=O)(=O)c2ccc(N/C=C\C(=O)c3ccc(F)cc3)cc2)c1C,i,i,i,i,i,nt,36%,i
COc1ccc(CCNC(=O)COc2ccc3c(C)cc(=O)oc3c2)cc1OC,i,i,i,i,i,nt,nt,nt
O=C(c1nc2nc(-c3ccc(Cl)cc3)cc(C(F)(F)F)n2n1)N1CCOCC1,i,i,i,i,i,nt,nt,nt
CCOc1ncccc1C(=O)Nc1c(C)n(C)n(-c2ccccc2)c1=O,i,i,i,i,i,nt,nt,nt
CC(C)n1c(O)c(N=NC(=O)Cc2csc(N3CCOCC3)n2)c2ccccc21,i,i,i,i,i,nt,nt,nt
O=C(CNC(=O)c1ccccc1)OC1CCCCC1,i,i,i,i,i,nt,nt,nt
CC(=O)Nc1ccc(NC(=O)[C@@H](NC(=O)N2C[C@H]3C[C@@H](C2)c2cccc(=O)n2C3)C(C)C)cc1,i,i,i,i,i,nt,nt,nt
COc1ccc(-c2cc(C(F)(F)F)n3nc(C(=O)NCc4ccco4)cc3n2)cc1,i,i,i,i,i,nt,i,i
CN1C2C(Br)CCCCN2c2ccc(F)cc2S1(=O)=O (stereo not given),i,i,i,i,i,nt,nt,nt
